Data as given in ChEMBL document CHEMBL4014311, “Discovery of a Hepatitis C Virus NS5B Replicase Palm Site Allosteric Inhibitor (BMS-929075) Advanced to Phase 1 Clinical Studies” (J Med Chem, 2017).

Experiments:
Hepatitis C virus [1] = experiment: Antiviral activity against HCV genotype 2b infected in human HuH7 cells after 3 days by luciferase reporter assay; format: functional, cell-based, Hepacivirus hominis; conditions: Huh-7, 72 h
Hepatitis C virus [2] = experiment: Antiviral activity against HCV genotype 3a infected in human HuH7 cells after 3 days by luciferase reporter assay; format: functional, cell-based, Hepacivirus hominis; conditions: Huh-7, 72 h
[3] = Ratio of plasma concentration in human at 25 mg/day administered as single dose to EC50 for HCV genotype 1b NS5B C316N mutant infected in human HuH7 cells
Summary of the method: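 Randomized, double-blind, placebo-controlled Phase I single ascending dose study in healthy volunteers. Single oral dose of an amorphous solid dispersion formulation with 30% drug loading, at doses up to 400 mg. Human plasma exposure was measured and set against the replicon EC50.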

Hepatitis C virus [4] = experiment: Ratio of EC50 for HCV genotype 1b infected in human HuH7 cells in presence of 40% human serum to EC50 for HCV genotype-1b infected in human HuH7 cells; format: functional, Hepacivirus hominis
Homo sapiens = experiment: Toxicity in human up to 400 mg, po administered as single dose; conditions: in vivo
[5] = Effective permeability across apical to basolateral side in human Caco2 cells; format: ADME, cell-based; conditions: Caco-2, read-out: Peff
[6] = Tmax in Sprague-Dawley rat at 6 mg/kg, po administered via gavage by LC/MS/MS analysis; format: ADME, organism-based; conditions: in vivo
Summary of the method: (§1)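 Rats fasted overnight, then dosed by gavage at 6 mg/kg in 90:10 PEG-400/ethanol (v/v). Plasma sampled serially from cannula into EDTA tubes predose and at 15, 30, 45, 60 min and 2, 4, 6, 8, 24 h; n = 3. Livers removed at 6 h (satellite animals) and 24 h, homogenized in 80% acetonitrile/HBSS, assayed by LC/MS/MS. Tmax taken directly from observed data.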

[7] = Tmax in Sprague-Dawley rat at 6 mg/kg, po administered via gavage using docusate sodium/methocel/water formulation by LC/MS/MS analysis; format: ADME, organism-based; conditions: in vivo
Summary of the method: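 Fasted rats gavaged at 6 mg/kg with a spray-dried dispersion suspension (10% w/w drug loading in 0.02:0.5:99.48 docusate/methocel/water). Serial plasma samples predose and at 15, 30, 45, 60 min and 2, 4, 6, 8, 24 h; n = 3. Plasma analyzed by LC/MS/MS. Tmax read directly from observed concentrations.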

Cytochrome P450 2C8 = molecular target: T1, Cytochrome P450 2C8 (Homo sapiens, UniProt P10632); experiment: Inhibition of microsomal CYP2C8 (unknown origin); format: ADME
T1 sequence (P10632 whole entry): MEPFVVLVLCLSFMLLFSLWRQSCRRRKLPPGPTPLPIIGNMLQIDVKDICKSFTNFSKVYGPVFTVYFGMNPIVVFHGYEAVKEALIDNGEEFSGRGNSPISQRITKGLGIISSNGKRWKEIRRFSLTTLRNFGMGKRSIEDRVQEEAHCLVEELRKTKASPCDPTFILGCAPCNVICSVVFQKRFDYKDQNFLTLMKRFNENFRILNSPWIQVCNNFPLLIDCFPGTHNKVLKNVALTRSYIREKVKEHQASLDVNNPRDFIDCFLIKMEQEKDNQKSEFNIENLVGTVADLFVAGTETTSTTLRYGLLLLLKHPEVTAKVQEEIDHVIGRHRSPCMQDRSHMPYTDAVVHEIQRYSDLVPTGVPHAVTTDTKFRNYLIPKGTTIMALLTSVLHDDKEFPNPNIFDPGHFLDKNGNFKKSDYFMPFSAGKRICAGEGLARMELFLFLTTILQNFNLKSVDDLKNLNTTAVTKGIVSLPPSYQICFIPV

[8] = AUC in Sprague-Dawley rat at 6 mg/kg, po administered via gavage using docusate sodium/methocel/water formulation by LC/MS/MS analysis; format: ADME, organism-based; conditions: in vivo
Summary of the method: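 Rats were fasted overnight and gavaged with a suspension of spray-dried dispersion (10% w/w drug loading in 0.02:0.5:99.48 docusate/methocel/water), n = 3 per group. Serial EDTA plasma was taken predose to 24 h and assayed by LC/MS/MS. Analysis was noncompartmental: Cmax observed, AUC by linear/log trapezoids, F from dose-normalized PO versus IV AUC.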

[9] = Cmax in Sprague-Dawley rat at 6 mg/kg, po administered via gavage by LC/MS/MS analysis; format: ADME, organism-based; parameters: dose 6 mg/kg, route oral; conditions: in vivo
Summary of the method: (§2)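 Rats were fasted overnight with free access to water, then dosed by gastric gavage with an […] solution in 90:10 PEG-400/ethanol (v/v), n = 3 per group. EDTA plasma was sampled predose and at 15, 30, 45, 60 min and 2, 4, 6, 8, 24 h, then assayed by LC/MS/MS. Parameters come from noncompartmental analysis: Cmax observed directly, AUC by linear/log trapezoidal summation, F as dose-normalized PO/IV AUC ratio.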

[10] = Volume of distribution at steady state in Sprague-Dawley rat at 2 mg/kg, iv by LC/MS/MS analysis; format: ADME, organism-based; conditions: Sprague-Dawley, in vivo, read-out: Vdss
Summary of the method: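 Rats received a 2 mg/kg IV dose in 90:10 PEG-400/ethanol as a 10 min constant-rate jugular infusion. Blood collected predose and at 10, 15, 30, 45, 60 min and 2, 4, 6, 8, 24 h; n = 3. Plasma analyzed by LC/MS/MS. Vss derived by noncompartmental analysis of IV data.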

Hepatitis C virus [11] = experiment: Antiviral activity against HCV genotype 4a infected in human HuH7 cells after 3 days by luciferase reporter assay; format: functional, cell-based, Hepacivirus hominis; conditions: Huh-7, 72 h
[12] = Half life in rat liver microsomes; format: ADME, microsome
[13] = Protein binding in monkey serum; format: ADME, cell-free, Macaca mulatta; conditions: rhesus monkey, read-out: PB (converted)
Cytochrome P450 3A4 = Cytochrome P450 3A4 (Homo sapiens, UniProt P08684); experiment: Inhibition of microsomal CYP3A4 (unknown origin); format: ADME
[14] = AUC in Sprague-Dawley rat at 6 mg/kg, po administered via gavage by LC/MS/MS analysis; format: ADME, organism-based; conditions: in vivo; summary of the method: as §2
[15] = Ratio of drug uptake in Sprague-Dawley rat liver to plasma at 6 mg/kg, po administered via gavage after 24 hrs by LC/MS/MS analysis; format: ADME, organism-based; summary of the method: as §1
Hepatitis C virus [16] = experiment: Antiviral activity against HCV genotype 2a infected in human HuH7 cells after 3 days by luciferase reporter assay; format: functional, cell-based, Hepacivirus hominis; conditions: Huh-7, 72 h
[17] = Protein binding in dog serum; format: ADME, cell-free, Canis lupus familiaris; conditions: read-out: PB (converted)
[18] = Cytotoxicity against primary human hepatocytes; format: cell-based, Hepatocyte
Canis familiaris = experiment: Toxicity in dog up to 100 mg/kg, po administered as single dose measured up to 2 weeks; format: organism-based, Canis lupus familiaris; conditions: in vivo, 336 h
[19] = Protein binding in human serum; format: ADME, cell-free; conditions: read-out: PB (converted)
Rattus norvegicus = experiment: Toxicity in rat up to 100 mg/kg, po administered as single dose measured up to 2 weeks; format: organism-based; conditions: in vivo, 336 h
[20] = Lipophilicity, log D of the compound by shake flask method; format: physicochemical; conditions: octanol/water

Chain of Cytochrome P450 3A4 (P08684 whole entry): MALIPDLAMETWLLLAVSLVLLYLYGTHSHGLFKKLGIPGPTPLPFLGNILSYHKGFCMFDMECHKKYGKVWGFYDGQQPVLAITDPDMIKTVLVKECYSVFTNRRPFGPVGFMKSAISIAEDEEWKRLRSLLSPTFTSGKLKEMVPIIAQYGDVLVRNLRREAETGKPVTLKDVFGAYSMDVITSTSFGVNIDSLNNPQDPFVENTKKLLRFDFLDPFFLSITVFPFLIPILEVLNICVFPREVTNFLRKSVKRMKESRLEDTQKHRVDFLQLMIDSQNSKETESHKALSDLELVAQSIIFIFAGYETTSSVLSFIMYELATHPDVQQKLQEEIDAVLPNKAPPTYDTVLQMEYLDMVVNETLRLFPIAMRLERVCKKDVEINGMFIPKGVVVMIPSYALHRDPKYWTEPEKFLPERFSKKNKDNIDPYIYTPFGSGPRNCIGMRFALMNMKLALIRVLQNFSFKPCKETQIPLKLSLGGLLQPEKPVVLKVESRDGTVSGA

In the case of `CNC(=O)c1c(-c2ccc(F)cc2)oc2ccc(-c3cc(C(=O)NC4(c5ncccn5)CC4)ccc3C)c(F)c12` [BMS-929075], the EC50 (Hepatitis C virus [1]) is reported as 115 nM, the EC50 (Hepatitis C virus [2]) is reported as 22 nM and the Ratio [3] is reported as 10. For the same molecule, the “Ratio EC50” value (Hepatitis C virus [4]) was 5.5, the Activity (Homo sapiens) was “Non-Toxic” and the Papp A→B [5] was > 10 ×10⁻⁶ cm/s. For the same molecule, the Tmax [6] was 4 h, the Tmax [7] was 4 h and the IC50 (Cytochrome P450 2C8) was 6.7 µM. For the same molecule, the AUC [8] was 140 µM·h, the Cmax [9] was 7.5 µM and the Vd [10] was 0.7 L/kg. For the same molecule, the EC50 (Hepatitis C virus [11]) was 3 nM, the half-life [12] was > 120 min and the fraction unbound [13] was 0.028. For the same molecule, the IC50 (Cytochrome P450 3A4) was > 13 µM, the AUC [14] was 54.5 µM·h and the Kp at 24 h [15] was 1.6. The EC50 (Hepatitis C virus [16]) was 481 nM, the fraction unbound [17] was 0.019 and the CC50 [18] was > 50 µM. The Activity (Canis familiaris) was “Non-Toxic”, the fraction unbound [19] was 0.018 and the Activity (Rattus norvegicus) was “Non-Toxic”. The logD [20] was 5.09.
